Laboratory results: ChEMBL document CHEMBL1151472, “In vitro interactions between tacrolimus and azoles against Candida albicans determined by different methods” (2008)
Converted amounts (≈) assume the structure as drawn.

Assays:
Type in all cases: functional
Candida albicans [1] = assay: Antimicrobial activity against azole-resistant Candida albicans isolate CA10 assessed as growth at 0.125 ug/ml cotreated with 0.002 ug/ml calcineurin signaling inhibitor Tacrolimus after 48 hrs by microdilution checkboard technique relative to control; parameters: scale not given: the % may be the effect or the level left
Summary of the method: (§1)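 Checkerboard microdilution in MOPS-buffered RPMI 1640 (pH 7.0, 2% dextrose). Final ranges: azole 0.125–128 μg/ml (FLC) or 0.008–8 μg/ml (ITR, VRC), tacrolimus 0.002–0.125 μg/ml; solvent 1% in single-drug wells. Inoculum 2.5 × 10^3 CFU/ml, 35°C, 48 h. Growth % = background-subtracted OD492 of each well / drug-free well. Triplicate on different days.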

Candida albicans [2] = assay: Antimicrobial activity against azole-resistant Candida albicans isolate CA10 assessed as growth at 4 ug/ml cotreated with 0.004 ug/ml calcineurin signaling inhibitor tacrolimus after 48 hrs by microdilution checkerboard technique relative to control; parameters: scale not given: the % may be the effect or the level left
Summary of the method: (§2)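 CA10 in RPMI 1640 with 2% dextrose and 0.165 M MOPS, pH 7.0. Checkerboard used twofold dilutions, with azole alone in row H and the drug-free growth control in well H1. Final inoculum was 2.5 × 10^3 CFU/ml, incubated 35°C for 48 h, with OD read at 492 nm. Growth % = background-subtracted well OD / drug-free well OD. Run in triplicate on different days.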

Candida albicans [3] = assay: Antimicrobial activity against azole-resistant Candida albicans isolate CA10 assessed as growth at 0.5 ug/ml cotreated with 0.063 ug/ml calcineurin signaling inhibitor Tacrolimus after 48 hrs by microdilution checkboard technique relative to control; parameters: scale not given: the % may be the effect or the level left; summary of the method: as §1
Candida albicans [4] = assay: Antimicrobial activity against azole-resistant Candida albicans isolate CA10 assessed as growth at 128 ug/ml cotreated with 0.008 ug/ml calcineurin signaling inhibitor Tacrolimus after 48 hrs by microdilution checkboard technique relative to control; parameters: scale not given: the % may be the effect or the level left; summary of the method: as §1
Candida albicans [5] = assay: Antimicrobial activity against azole-resistant Candida albicans isolate CA10 assessed as growth at 64 ug/ml cotreated with 0.063 ug/ml calcineurin signaling inhibitor Tacrolimus after 48 hrs by microdilution checkboard technique relative to control; parameters: scale not given: the % may be the effect or the level left; summary of the method: as §2
Candida albicans [6] = assay: Antimicrobial activity against azole-resistant Candida albicans isolate CA10 assessed as growth at 0.25 ug/ml cotreated with 0.016 ug/ml calcineurin signaling inhibitor Tacrolimus after 48 hrs by microdilution checkboard technique relative to control; parameters: scale not given: the % may be the effect or the level left
Summary of the method: (§3)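 Checkerboard microdilution in RPMI 1640 (pH 7.0, 2% dextrose, 0.165 M MOPS). Azole dilutions run along columns and FK506 along rows, at 4× final concentration. Final inoculum 2.5 × 10^3 CFU/ml from Sabouraud-subcultured cells. Incubated 35°C for 48 h; OD read at 492 nm. Background from microorganism-free plates subtracted. Growth % = well OD / drug-free well OD. Triplicate on different days, values averaged.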

Candida albicans [7] = assay: Antimicrobial activity against azole-resistant Candida albicans isolate CA137 cotreated with calcineurin signaling inhibitor Tacrolimus after 48 hrs by microdilution checkerboard technique; details: isolate CA137, 48 h
Summary of the method: (§4)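 Checkerboard microdilution in MOPS-buffered RPMI 1640 (pH 7.0, 2% dextrose) with 2.5 × 10^3 CFU/ml for 48 h at 35°C. Final FK506 was 0.002–0.125 μg/ml. Azole finals were FLC 0.125–128 μg/ml, and ITR and VRC 0.008–8 μg/ml. MIC80 is an 80% OD492 decrease vs drug-free control. Interaction was scored by FICI (synergy ≤0.5, antagonism >4) and by ΔE from triplicates.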

Candida albicans [8] = assay: Antimicrobial activity against azole-resistant Candida albicans isolate CA16 cotreated with calcineurin signaling inhibitor Tacrolimus after 48 hrs by microdilution checkerboard technique; details: isolate CA16, 48 h; summary of the method: as §4
Candida albicans [9] = assay: Antimicrobial activity against azole-resistant Candida albicans isolate CA10 assessed as growth at 16 ug/ml cotreated with 0.063 ug/ml calcineurin signaling inhibitor tacrolimus after 48 hrs by microdilution checkerboard technique relative to control; parameters: scale not given: the % may be the effect or the level left; summary of the method: as §1
Candida albicans [10] = assay: Antimicrobial activity against azole-resistant Candida albicans isolate CA10 assessed as growth at 64 ug/ml co-treated with 0.031 ug/ml calcineurin signaling inhibitor tacrolimus after 48 hrs by microdilution checkboard technique relative to control; parameters: scale not given: the % may be the effect or the level left; summary of the method: as §3
Candida albicans [11] = assay: Antimicrobial activity against azole-resistant Candida albicans isolate CA10 assessed as growth at 16 ug/ml co-treated with 0.002 ug/ml calcineurin signaling inhibitor tacrolimus after 48 hrs by microdilution checkboard technique relative to control; parameters: scale not given: the % may be the effect or the level left; summary of the method: as §1
Candida albicans [12] = assay: Antimicrobial activity against azole-resistant Candida albicans isolate CA10 assessed as growth at 2 ug/ml cotreated with 0.002 ug/ml calcineurin signaling inhibitor tacrolimus after 48 hrs by microdilution checkerboard technique relative to control; parameters: scale not given: the % may be the effect or the level left; summary of the method: as §1
Candida albicans [13] = assay: Antimicrobial activity against azole-resistant Candida albicans isolate CA10 assessed as growth at 128 ug/ml co-treated with 0.031 ug/ml calcineurin signaling inhibitor tacrolimus after 48 hrs by microdilution checkboard technique relative to control; parameters: scale not given: the % may be the effect or the level left; summary of the method: as §3
Candida albicans [14] = assay: Antimicrobial activity against azole-resistant Candida albicans isolate CA16 after 48 hrs by broth microdilution method; details: isolate CA16, 48 h
Summary of the method: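 CLSI M27-A2 broth microdilution was run in RPMI 1640 (pH 7.0, 2% dextrose, 0.165 M MOPS). Inoculum was 2.5 × 10^3 CFU/ml, incubated 35°C for 48 h without shaking. Plates were read visually (0–5 scale) and at OD 492 nm. MIC80 = lowest concentration giving an 80% absorbance decrease vs drug-free control. Triplicate.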

Candida albicans [15] = assay: Antimicrobial activity against azole-resistant Candida albicans isolate CA10 assessed as growth at 0.25 ug/ml cotreated with 0.125 ug/ml calcineurin signaling inhibitor Tacrolimus after 48 hrs by microdilution checkboard technique relative to control; parameters: scale not given: the % may be the effect or the level left; summary of the method: as §3
Candida albicans [16] = assay: Antimicrobial activity against azole-resistant Candida albicans isolate CA10 assessed as growth at 2 ug/ml cotreated with 0.008 ug/ml calcineurin signaling inhibitor Tacrolimus after 48 hrs by microdilution checkboard technique relative to control; parameters: scale not given: the % may be the effect or the level left; summary of the method: as §1
Candida albicans [17] = assay: Antimicrobial activity against azole-resistant Candida albicans isolate CA10 assessed as growth at 0.002 ug/ml after 48 hrs by microdilution checkerboard technique relative to control; summary of the method: as §1
Candida albicans [18] = assay: Antimicrobial activity against azole-resistant Candida albicans isolate CA10 assessed as growth at 128 ug/ml co-treated with 0.063 ug/ml calcineurin signaling inhibitor tacrolimus after 48 hrs by microdilution checkboard technique relative to control; parameters: scale not given: the % may be the effect or the level left; summary of the method: as §1
Candida albicans [19] = assay: Antimicrobial activity against azole-resistant Candida albicans isolate CA10 assessed as growth at 32 ug/ml cotreated with 0.063 ug/ml calcineurin signaling inhibitor Tacrolimus after 48 hrs by microdilution checkboard technique relative to control; parameters: scale not given: the % may be the effect or the level left; summary of the method: as §2
Candida albicans [20] = assay: Antimicrobial activity against azole-resistant Candida albicans isolate CA10 assessed as growth at 0.004 ug/ml after 48 hrs by microdilution checkerboard technique relative to control; summary of the method: as §1
Candida albicans [21] = assay: Antimicrobial activity against azole-resistant Candida albicans isolate CA10 assessed as growth at 1 ug/ml cotreated with 0.008 ug/ml calcineurin signaling inhibitor Tacrolimus after 48 hrs by microdilution checkboard technique relative to control; parameters: scale not given: the % may be the effect or the level left; summary of the method: as §1
Candida albicans [22] = assay: Antimicrobial activity against azole-resistant Candida albicans isolate CA10 assessed as growth at 2 ug/ml co-treated with 0.031 ug/ml calcineurin signaling inhibitor tacrolimus after 48 hrs by microdilution checkboard technique relative to control; parameters: scale not given: the % may be the effect or the level left; summary of the method: as §3

OC(Cn1cncn1)(Cn1cncn1)c1ccc(F)cc1F [FLUCONAZOLE]
Activity (Candida albicans [1]): 76% | Activity (Candida albicans [2]): 46% | Activity (Candida albicans [3]): 13% | Activity (Candida albicans [4]): 39% | Activity (Candida albicans [5]): 0% | Activity (Candida albicans [6]): 23% | MIC (Candida albicans [7]): 0.5 µg/mL | MIC (Candida albicans [8]): 0.5 µg/mL | Activity (Candida albicans [9]): 7% | Activity (Candida albicans [10]): 13% | Activity (Candida albicans [11]): 35% | Activity (Candida albicans [12]): 48% | Activity (Candida albicans [13]): 14% | MIC (Candida albicans [14]): 64 µg/mL (≈ 209 µM) | Activity (Candida albicans [15]): 7% | Activity (Candida albicans [16]): 22% | Activity (Candida albicans [17]): 97% | Activity (Candida albicans [18]): 5% | Activity (Candida albicans [19]): 1% | Activity (Candida albicans [20]): 99% | Activity (Candida albicans [21]): 25% | Activity (Candida albicans [22]): 12%
